Measured values reported in ChEMBL document CHEMBL1681763, “Synthesis and biological evaluation of L-valine-amidoximeesters as double prodrugs of amidines” (Bioorg Med Chem, 2011).

Columns and labels:
[1] = Activation of prodrug into benzamidine per mg of recombinant hmARC2 in 20 mM MES buffer of pH 6.0 for 30 mins
How it was run: (§1)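 Recombinant human mARC1 or mARC2 (76 pmol) incubated with 0.5 mM prodrug, 1 mM NADH, 2 U pig liver carboxylesterase, 76 pmol cytochrome b5 and 7.6 pmol NADH cytochrome b5 reductase in 20 mM MES pH 6.0; amidine formed quantified by HPLC; turnover rates as mean ± SD of three incubations.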

[2] = Stability in pig kidney mitochondria assessed as conversion of prodrug into benzamidine per mg protein; type: ADME, Sus scrofa
How it was run: (§2)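 Human or porcine liver/kidney subcellular fractions (microsomes, mitochondria, 9000g supernatant, cytosol); 0.3 mg protein with 1 mM prodrug in 100 mM potassium phosphate pH 6.3, preincubated 5 min at 37 °C aerobically, started with NADH (1 mM final); protein removed by centrifugation, supernatant analysed by HPLC; turnover as mean ± SD of two independent experiments measured twice.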

Rattus norvegicus [3] = assay: Cmax in Wistar rat assessed as benzamidine at 50 mg/kg, po; type: ADME, organism-based; parameters: dose 50 mg/kg, route oral; details: in vivo
How it was run: (§3)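 Male Wistar rats (initial weight 230 g) fitted with carotid artery and jugular vein cannulas, fasted 16 h; prodrug 50 mg/kg by oral gavage in 100 mM phosphate buffer pH 6.3 (n = 3); reference benzamidine 10 mg/kg iv in water for injection; blood at 30–480 min (oral) or 10–360 min (iv); plasma benzamidine by HPLC.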

[4] = Stability in pig liver cytosol assessed as conversion of prodrug into benzamidine per mg protein in potassium phosphate buffer of pH 6.3; type: ADME, tissue-based, Sus scrofa; how it was run: as §2
Rattus norvegicus [5] = assay: Volume of distribution in Wistar rat assessed as benzamidine at 50 mg/kg, po; type: ADME, organism-based; parameters: dose 50 mg/kg, route oral; details: in vivo; how it was run: as §3
Rattus norvegicus [6] = assay: Clearance in Wistar rat assessed as benzamidine at 50 mg/kg, po; type: ADME, organism-based; parameters: dose 50 mg/kg, route oral; details: in vivo; how it was run: as §3
[7] = Stability of the compound at pH 6.3; type: physicochemical; details: buffer
How it was run: (§4)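 Chemical stability: prodrug at 100 µM in 100 mM potassium phosphate buffer pH 2.0, 6.3 or 7.4 at 37 °C; remaining prodrug and hydrolysis products followed by HPLC.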

Rattus norvegicus [8] = assay: Oral bioavailability in Wistar rat assessed as benzamidine at 50 mg/kg; type: ADME, organism-based; details: in vivo; how it was run: as §3
[9] = Stability in pig kidney microsomes assessed as conversion of prodrug into benzamidine per mg protein; type: ADME, Sus scrofa, Microsome; how it was run: as §2
[10] = Stability in pig kidney 9000g supernatant assessed as conversion of prodrug into benzamidine per mg protein; type: ADME, tissue-based, Sus scrofa; how it was run: as §2
[11] = Stability of the compound at pH 7.4; type: physicochemical; details: buffer; how it was run: as §4
Liver microsomes [12] = assay: Stability in human liver microsomes assessed as conversion of prodrug into benzamidine per mg protein; type: ADME, Microsome; how it was run: as §2
[13] = Stability in pig liver 9000g supernatant assessed as conversion of prodrug into benzamidine per mg protein; type: ADME, tissue-based, Sus scrofa; how it was run: as §2
[14] = Stability of the compound in presence of 0.5 U esterase/250 uL; type: ADME; details: isolated protein
How it was run: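 Prodrugs incubated with pig liver carboxylesterase (0.5 U/250 µL) in 100 mM potassium buffer pH 7.4; hydrolysis followed by HPLC.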

[15] = Stability in human kidney microsomes assessed as conversion of prodrug into benzamidine per mg protein; type: ADME, Microsome; how it was run: as §2
[16] = Stability in pig liver microsomes assessed as conversion of prodrug into benzamidine per mg protein; type: ADME, Sus scrofa, Microsome; how it was run: as §2
[17] = molecular target: T1, Mitochondrial amidoxime-reducing component 1 (Homo sapiens) (UniProt Q5VT66); assay: Activation of prodrug into benzamidine per mg of recombinant hmARC1 in 20 mM MES buffer of pH 6.0 for 30 mins; how it was run: as §1
T1 sequence (whole entry): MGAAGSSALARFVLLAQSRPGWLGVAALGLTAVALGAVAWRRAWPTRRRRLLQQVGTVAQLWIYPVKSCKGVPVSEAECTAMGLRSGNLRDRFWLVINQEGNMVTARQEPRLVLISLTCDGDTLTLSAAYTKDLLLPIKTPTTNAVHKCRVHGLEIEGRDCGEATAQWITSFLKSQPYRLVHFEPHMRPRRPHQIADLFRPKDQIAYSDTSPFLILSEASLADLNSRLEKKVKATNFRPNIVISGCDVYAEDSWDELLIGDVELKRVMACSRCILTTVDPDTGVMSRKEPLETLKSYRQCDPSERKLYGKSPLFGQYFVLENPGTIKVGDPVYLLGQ

Rattus norvegicus [18] = assay: Mean residence time in Wistar rat assessed as benzamidine at 50 mg/kg, po; type: ADME, organism-based; parameters: dose 50 mg/kg, route oral; details: in vivo; how it was run: as §3
[19] = Stability in human kidney mitochondria assessed as conversion of prodrug into benzamidine per mg protein; type: ADME; how it was run: as §2
[20] = Stability in pig liver mitochondria assessed as conversion of prodrug into benzamidine per mg protein; type: ADME, Sus scrofa; how it was run: as §2
Rattus norvegicus [21] = assay: Half life in Wistar rat assessed as benzamidine at 50 mg/kg, po; type: ADME, organism-based; parameters: dose 50 mg/kg, route oral; details: in vivo; how it was run: as §3
Liver [22] = assay: Stability in human liver 9000g supernatant assessed as conversion of prodrug into benzamidine per mg protein; type: ADME, tissue-based; how it was run: as §2
[23] = Stability in human liver mitochondria assessed as conversion of prodrug into benzamidine per mg protein; type: ADME; how it was run: as §2
[24] = Stability in pig hepatocytes assessed as conversion of prodrug into benzamidine per mg protein; type: ADME, cell-based, Sus scrofa, Hepatocyte
[25] = Stability of the compound assessed as conversion to benzamidoxime at pH 2; type: physicochemical; details: buffer; how it was run: as §4
Rattus norvegicus [26] = assay: Tmax in Wistar rat assessed as benzamidine at 50 mg/kg, po; type: ADME, organism-based; parameters: dose 50 mg/kg, route oral; details: in vivo; how it was run: as §3
[27] = Stability in pig hepatocytes assessed as conversion of prodrug into benzamidoxime per mg protein; type: ADME, cell-based, Sus scrofa, Hepatocyte
[28] = Stability in human kidney mitochondria assessed as conversion of prodrug into pentamidine per mg protein; type: ADME; how it was run: as §2
Liver microsomes [29] = assay: Stability in human liver microsomes assessed as conversion of prodrug into pentamidine per mg protein; type: ADME, Microsome; how it was run: as §2
[30] = Activation of prodrug into pentamidine per mg of recombinant hmARC2 in 20 mM MES buffer of pH 6.0 for 30 mins; how it was run: as §1
[31] = molecular target: T1, Mitochondrial amidoxime-reducing component 1 (Homo sapiens); assay: Activation of prodrug into pentamidine per mg of recombinant hmARC1 in 20 mM MES buffer of pH 6.0 for 30 mins; how it was run: as §1
[32] = Stability of the compound at pH 2; type: physicochemical; details: buffer; how it was run: as §4
[33] = Stability in pig liver mitochondria assessed as conversion of prodrug into pentamidine per mg protein; type: ADME, Sus scrofa; how it was run: as §2
[34] = Stability in human kidney microsomes assessed as conversion of prodrug into pentamidine per mg protein; type: ADME, Microsome; how it was run: as §2
[35] = Stability in pig kidney 9000g supernatant assessed as conversion of prodrug into pentamidine per mg protein; type: ADME, tissue-based, Sus scrofa; how it was run: as §2
[36] = Stability in pig kidney microsomes assessed as conversion of prodrug into pentamidine per mg protein; type: ADME, Sus scrofa, Microsome; how it was run: as §2
[37] = Stability in pig kidney mitochondria assessed as conversion of prodrug into pentamidine per mg protein; type: ADME, Sus scrofa; how it was run: as §2
Liver [38] = assay: Stability in human liver 9000g supernatant assessed as conversion of prodrug into pentamidine per mg protein; type: ADME, tissue-based; how it was run: as §2
[39] = Stability in pig liver microsomes assessed as conversion of prodrug into pentamidine per mg protein; type: ADME, Sus scrofa, Microsome; how it was run: as §2
[40] = Stability in pig liver 9000g supernatant assessed as conversion of prodrug into pentamidine per mg protein; type: ADME, tissue-based, Sus scrofa; how it was run: as §2
[41] = Stability in human liver mitochondria assessed as conversion of prodrug into pentamidine per mg protein; type: ADME; how it was run: as §2

`CC(C)[C@H](N)C(=O)O/N=C(\N)c1ccccc1` gave a Stability [1] of 43.7 nmol/min, a Stability [2] of 8.8 nmol/min/mg and a Cmax (Rattus norvegicus [3]) of 23.3 µM. It also gave a Stability [4] of 1.2 nmol/min, a Vd (Rattus norvegicus [5]) of 12.84 L/kg and a CL (Rattus norvegicus [6]) of 50 mL/min/kg. For the same compound, the Stability [7] was “Stable”, the F (Rattus norvegicus [8]) was 87.7% and the Stability [9] was 10.4 nmol/min/mg. For the same compound, the Stability [10] was 5.6 nmol/min, the Stability [11] was “Stable” and the Stability (Liver microsomes [12]) was 0.9 nmol/min/mg. For the same compound, the Stability [13] was 3.4 nmol/min/mg, the Stability [14] was “Unstable” and the Stability [15] was 1.3 nmol/min. The Stability [16] was 7 nmol/min/mg, the Stability [17] was 67.4 nmol/min/mg and the MRT (Rattus norvegicus [18]) was 4.323 h. For the same compound, the Stability [19] was 2 nmol/min/mg, the Stability [20] was 8.6 nmol/min/mg and the t1/2 (Rattus norvegicus [21]) was 2.922 h. For the same compound, the Stability (Liver [22]) was 0.2 nmol/min/mg, the Stability [23] was 1.8 nmol/min/mg and the Stability [24] was 175 pmol/min. For the same compound, the Stability [25] was “Unstable”, the Tmax (Rattus norvegicus [26]) was 0.833 h and the Stability [27] was 650 pmol/min.

`CC(C)[C@H](N)C(=O)O/N=C(\N)c1ccc(OCCCCCOc2ccc(/C(N)=N/OC(=O)[C@@H](N)C(C)C)cc2)cc1` showed a Stability [28] of 0.4 nmol/min/mg, a Stability (Liver microsomes [29]) of 0.3 nmol/min/mg and a Stability [30] of 10.9 nmol/min/mg. The Stability [31] was 48.8 nmol/min, the Stability [32] was “Stable” and the Stability [33] was 1 nmol/min. The Stability [34] was 0.3 nmol/min/mg, the Stability [7] was “Stable” and the Stability [35] was 0.2 nmol/min/mg. It also gave a Stability [36] of 0.7 nmol/min/mg, a Stability [37] of 0.8 nmol/min/mg and a Stability (Liver [38]) of 0.2 nmol/min/mg. For the same compound, the Stability [11] was “Stable”, the Stability [39] was 0.5 nmol/min/mg and the Stability [14] was “Unstable”. The Stability [40] was 0.4 nmol/min/mg and the Stability [41] was 0.2 nmol/min.
